Bioassay records from PubChem.
A selection: hits, their analogues and other compounds. The true share with any hit is near 29%.
CYP2C9 inhib: blockers of cytochrome P450 2C9 activity – biochemical, luminescence, ADME assay, primary screen; 96,000 compounds, 20% hits; AID 777, 2007; CYP2C9 Supersomes, luciferin-H conversion; P11712; inhibition, % at 5 µM;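 active = blocking of liver enzyme CYP2C9 beyond about 50% at 5 µM, limit read from the data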
CYP2C19 act: human CYP2C19 activators, primary screen, biochemical, luminescence | Cytochrome P450 2C19 (Homo sapiens), P33261 | recombinant CYP2C19, luciferin-H EGE luminescence; stronger effect = higher value; 0 = fully inhibited enzyme, 1 = untreated enzyme | activation factor at 5 µM | 96,000 tested, under 10 active;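 active = activation factor of at least 2 at 5 µM in the primary screen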
Target sequence (P33261 whole entry, looked up): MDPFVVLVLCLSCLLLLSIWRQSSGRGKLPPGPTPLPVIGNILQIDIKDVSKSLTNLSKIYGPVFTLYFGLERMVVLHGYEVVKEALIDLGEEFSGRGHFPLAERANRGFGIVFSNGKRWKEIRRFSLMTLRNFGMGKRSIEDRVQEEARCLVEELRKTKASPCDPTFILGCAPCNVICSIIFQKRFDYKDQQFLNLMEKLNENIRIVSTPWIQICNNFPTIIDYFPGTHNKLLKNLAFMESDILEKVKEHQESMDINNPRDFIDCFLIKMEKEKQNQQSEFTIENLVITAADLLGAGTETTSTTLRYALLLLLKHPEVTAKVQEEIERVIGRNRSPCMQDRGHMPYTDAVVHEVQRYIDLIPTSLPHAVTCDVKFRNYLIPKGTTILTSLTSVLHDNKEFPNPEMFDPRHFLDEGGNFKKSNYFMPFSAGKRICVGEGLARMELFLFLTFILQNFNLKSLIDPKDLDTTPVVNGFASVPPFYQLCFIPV
Ecoli tolC: growth inhibitors of E. coli tolC mutant, primary screen, strain BW25113 ΔtolC::kan, 384-well | OD615 | growth inhibition, % at 10 µM (by protocol) | 65,000 compounds, 2.2% hits | AID 573, 2007;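 active = growth inhibition at or above a cutoff equal to the mean over every tested compound plus 3 SD, cut at about 60% in these data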;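 also: growth measured after 20 h incubation at 37 °C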
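Material: E. coli BW25113 ΔtolC::kan, tolC deletion mutant strain. Measure: percent growth inhibition. Schedule: 37 °C, 20 h exposure. Doses: single-point testing at 10 µM. Signal: A615 absorbance measurement. Buffer or medium: kanamycin-containing LB broth (50 µg/mL).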
Ecoli WT expand: growth inhibitors of wild-type E. coli, primary screen, strain BW25113, expanded library, OD600; OD600 absorbance; growth inhibition, % at 100 µM; 98,000 compounds, 0.15% hits; AID 710, 2007;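 active = growth inhibition above about 50% at one test dose, limit read from the data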;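 also: growth measured after 20 h incubation at 37 °C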
CYP2C9 act: human CYP2C9 activators, primary screen, biochemical, luminescence; Cytochrome P450 2C9 (Homo sapiens), P11712; recombinant CYP2C9, luciferin-H conversion; stronger effect = higher value; factor 1 = untreated enzyme, 0 = blocked; activation factor at 5 µM; 96,000 compounds, 1.4% hits; AID 1024, 2008;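 active = activation factor of 2 or more for CYP2C9 at a 5 µM dose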
CYP2C19 inh: blockers of cytochrome P450 2C19 activity – biochemical, luminescence, ADME assay, primary screen. P33261. CYP2C19 Supersomes, luciferin-H EGE luminescence, 30 min. inhibition, % at 5 µM. 96,000 compounds, 21% hits;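 active = CYP2C19 inhibition above a set limit at 5 µM in the primary screen, cut at about 50% in these data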
Hits are given with their value; - = inactive; . = not tested or not shown.

SMILES	CYP2C9 inhib	CYP2C19 act	Ecoli tolC	Ecoli WT expand	CYP2C9 act	CYP2C19 inh
Cc1cccc2cc(CN(Cc3cccnc3)C(=O)c3ccccc3F)c(Cl)nc12	55	-	.	-	-	68
CN(C)c1oc(-c2ccccc2Cl)nc1P(=O)(c1ccccc1)c1ccccc1	67	-	.	-	-	-
COc1ccc(Cl)cc1N1Cc2ccccc2C1	-	-	.	-	-	-
O=C(Cc1ccc(F)cc1)Nc1c2c(nn1-c1cccc(Cl)c1)CS(=O)C2 (stereo not given)	-	-	-	-	-	100
COc1ccc(N(CC(O)Cn2c3ccccc3c3ccccc32)S(=O)(=O)c2ccccc2)cc1 (stereo not given)	69.8	-	.	-	-	82.6
COc1ccc(Cn2c3nc4ccccc4nc3c3c(=O)n(Cc4ccco4)cnc32)cc1	62	-	-	.	-	-
Cc1noc(C)c1COc1cccc(C(=O)OCCOc2ccc(F)cc2)c1	89	-	-	-	-	98
Cc1ccc(C(C)C)c(OCc2ccc(-c3nnco3)cc2)c1	-	-	-	-	-	86
C=CCc1cccc2cc(C(=O)NCc3cccnc3)c(=O)oc12	-	-	-	-	-	70
CC(C)C(=O)NCCc1nc2ccccc2n1C	-	-	-	-	-	-
COc1cc(C(C)=O)ccc1OC(=O)C(C)N1C(=O)c2ccccc2C1=O (stereo not given)	54	-	-	-	-	-
O=C(OCCOCCN=C1NS(=O)(=O)c2ccccc21)C1CC(=O)N(c2ccccc2)C1 (stereo not given)	-	-	-	-	-	-
O=C(Nc1c(F)cc(F)cc1Br)c1cc(-c2ccco2)on1	-	-	-	-	2	-
C=CCc1ccc(OCCCCN2CC(C)OC(C)C2)c(OC)c1 (stereo not given)	-	-	.	-	-	-
CCc1c(O)nc(SCC(=O)Nc2ccc(C)cc2)n(C2CCCCC2)c1=O	-	-	78	-	-	-
Cc1ccc(C)n1-c1sc2c(c1C#N)CCC(C)C2 (stereo not given)	-	-	.	-	-	-
CC1=C(C(=O)OC(C)(C)C)C(c2ccco2)C(C#N)=C(N)O1 (stereo not given)	52	-	-	-	-	93
C=CCn1c(C(C)NC(=O)CCC)nc2ccccc21 (stereo not given)	.	.	-	.	.	.
Cc1cc(NC(=O)COc2ncnc3sc(C)c(C)c23)no1	-	-	-	-	-	-
COc1ccc(N2CCN(C(=O)CSc3nnc(C)c(=O)[nH]3)CC2)cc1	-	-	-	-	-	-
COC(=O)C1=CN(CCCN2CCCC2=O)C=C(C(=O)OC)C1c1ccccc1C(F)(F)F	-	-	-	-	-	-
CCn1c(SCC(=O)c2ccc(Cl)cc2)nnc1-c1cccs1	-	-	.	-	-	69.7
C=CCn1c(SCC(=O)Nc2ccccc2CC)nnc1-c1ccncc1	-	-	-	-	-	91
CCOC(=O)c1sc(N)nc1C(C)(C)C	-	-	.	-	-	58
CC(C)(O)c1nnn(-c2ccccc2)c1C(F)(F)F	-	-	-	-	-	75
SMILES	CYP2C9 inhib	CYP2C19 act	Ecoli tolC	Ecoli WT expand	CYP2C9 act	CYP2C19 inh
Cc1csc(SCC(=O)Nc2cccc3nsnc23)n1	76.6	-	-	-	-	55.3
N#Cc1cccc(C(c2nnnn2Cc2ccccc2)N2CCCC2)c1 (stereo not given)	-	-	-	-	-	56
CCOC(=O)C1CCCN(c2cc(C)nc3cc(-c4ccc(F)cc4)nn23)C1 (stereo not given)	67	-	-	-	-	-
CCCCCC(C(=O)O)C(C)CC(=O)NC1CCCCC1 (stereo not given)	-	-	-	-	-	-
Cc1ccc2nc(SCC(=O)Nc3ccc4c(c3)OCCO4)[nH]c2c1	83.3	-	.	-	-	-
O=C(NCc1ccccc1)c1cccc(COc2ccccc2Cl)c1	-	-	.	-	-	-
CCn1c(COc2ccccc2)nnc1SCc1ccc(C#N)cc1	-	-	-	-	-	-
O=C(CCCn1c(=O)[nH]c2cc(Cl)ccc2c1=O)NCCC1=CCCCC1	-	-	.	-	-	-
COc1ccccc1CCNC(=O)c1ccc(C)o1	-	-	-	-	-	68.5
Cc1cc(NC(=O)CSc2ccc3nnc(-c4cccs4)n3n2)no1	75	-	-	-	-	-
COc1ccccc1S(=O)(=O)Cc1ccc(C(=O)N2CCCC2)o1	-	-	-	-	-	-
CCOc1ccc(C(O)c2nccn2Cc2ccccc2)cc1 (stereo not given)	-	-	-	-	-	80
CCN(CC)S(=O)(=O)c1cccc(C(=O)Nc2nncs2)c1	-	-	-	-	-	-
COc1ccc(N2CCN(C(=O)CCn3nnc4ccccc43)CC2)cc1	-	-	-	-	-	-
O=c1[nH]nc2n1CCCCC2	-	-	-	-	-	-
COc1ccc(N2CCN(C(=O)c3ccc4c(c3)OCO4)CC2)cc1	-	-	-	-	-	-
CC1=CC(C)(C)N2C(=O)C3(C(C#N)=C(N)OC4=C3C(=O)CC(C)(C)C4)c3cc(C)cc1c32 (stereo not given)	-	-	.	-	-	-
Nn1c(-c2cccs2)nc2sc3c(c2c1=O)CCCC3	100	-	-	-	-	81
Cc1cccc(Nc2ncc3c(n2)CC(c2ccco2)CC3=O)c1 (stereo not given)	-	-	-	-	-	-
Cc1ccc(N=Cc2ccc[nH]2)c(O)c1	-	-	-	-	-	-
N#Cc1c(N2C(=O)C3C4C=CC(C4)C3C2=O)sc2c1CCC2 (stereo not given)	-	-	-	-	-	63.8
N#Cc1nc(-c2cccs2)oc1NCCc1ccccc1	68	-	-	-	-	-
CCc1ccc2c(CC(=O)Nc3nnc(C4CC4)s3)coc2c1	-	-	.	-	-	-
